Measurements from ChEMBL document CHEMBL1158972, “New cytotoxic beta-carboline alkaloids from the marine bryozoan, Cribricellina cribraria” (J Nat Prod, 1991).
≈ marks a conversion by molar mass, not a printed value. Calls of active or inactive are those of the source. No cut-off for these calls is given here.

Experiments:
[1] = system: Trichophyton mentagrophytes; experiment: Antimicrobial activity against Trichophyton mentagrophytes assessed per disk; assay type: functional
Human alphaherpesvirus 1 [2] = experiment: Antiviral activity against Herpes simplex virus (type 1 / strain F) ATCC VR 733 in african green monkey BSC1 cells assessed as excess radius from disk edge at 20 ug/disk; assay type: functional, organism-based; conditions: BSC-1
Summary of the method: (§1)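 Disc assay of herpes simplex type I (strain F, ATCC VR 733) on a BSC cell line (ATCC CCL 26). The antiviral zone is scored as excess radius from the disc edge: 2+ = 2-4 mm, 3+ = 4-6 mm, ww = zone over the whole well.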

P388 = experiment: Cytotoxicity against mouse P388 cells; assay type: functional, cell-based
Summary of the method: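 P-388 leukemia line (ATCC CCL 46). The value is the sample concentration, in ng/ml, that reduces cell growth by 50%.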

Bacillus subtilis [3] = experiment: Antimicrobial activity against Bacillus subtilis assessed per disk; assay type: functional
[4] = Cytotoxicity against african green monkey BSC1 cells at 20 ug/disk; assay type: cell-based; conditions: chlorocebus aethiops, bsc-1
Summary of the method: (§2)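 Cytotoxic zone around the disc on a BSC monolayer (ATCC CCL 26), scored as excess radius beyond the disc edge: 2+ = 2-4 mm, 3+ = 4-6 mm, ww = zone over the whole well.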

Poliovirus 1 [5] = experiment: Antiviral activity against Polio virus 1 Pfizer vaccine in african green monkey BSC1 cells assessed as excess radius from disk edge at 20 ug/disk; assay type: functional, organism-based; conditions: BSC-1
Summary of the method: (§3)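 Disc assay on BSC cell monolayers (ATCC CCL 26) infected with the Pfizer vaccine strain of poliovirus, with the virus grown on BSC cells. Scored by the radius of the antiviral/cytotoxic zone beyond the disc edge: 2+ = 2-4 mm, 3+ = 4-6 mm, ww = zone over the whole well.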

Pseudomonas aeruginosa = experiment: Antimicrobial activity against Pseudomonas aeruginosa assessed per disk; assay type: functional
Escherichia coli = experiment: Antimicrobial activity against Escherichia coli assessed per disk; assay type: functional
Amorphotheca resinae [6] = experiment: Antimicrobial activity against Cladosporium resinae assessed per disk; assay type: functional
Candida albicans [7] = experiment: Antimicrobial activity against Candida albicans assessed per disk; assay type: functional
Amorphotheca resinae [8] = experiment: Antimicrobial activity against Cladosporium resinae at 100 units; assay type: functional, organism-based
[9] = system: Trichophyton mentagrophytes; experiment: Antimicrobial activity against Trichophyton mentagrophytes at 100 units; assay type: functional, organism-based
Candida albicans [10] = experiment: Antimicrobial activity against Candida albicans at 30 ug; assay type: functional; conditions: read-out: IZ
Bacillus subtilis [11] = experiment: Antimicrobial activity against Bacillus subtilis at 30 ug; assay type: functional; conditions: read-out: IZ
[12] = Cytotoxicity against african green monkey BSC1 cells at 0.4 ug/disk; assay type: cell-based; conditions: chlorocebus aethiops, bsc-1; summary of the method: as §2
[13] = Cytotoxicity against african green monkey BSC1 cells at 2 ug/disk; assay type: cell-based; conditions: chlorocebus aethiops, bsc-1; summary of the method: as §2
Human alphaherpesvirus 1 [14] = experiment: Antiviral activity against Herpes simplex virus (type 1 / strain F) ATCC VR 733 in african green monkey BSC1 cells assessed as excess radius from disk edge at 0.4 ug/disk; assay type: functional, organism-based; conditions: BSC-1; summary of the method: as §1
[15] = Cytotoxicity against african green monkey BSC1 cells at 0.5 ug/disk; assay type: cell-based; conditions: chlorocebus aethiops, bsc-1; summary of the method: as §2
Poliovirus 1 [16] = experiment: Antiviral activity against Polio virus 1 Pfizer vaccine in african green monkey BSC1 cells assessed as excess radius from disk edge at 0.4 ug/disk; assay type: functional, organism-based; conditions: BSC-1; summary of the method: as §3
Human alphaherpesvirus 1 [17] = experiment: Antiviral activity against Herpes simplex virus (type 1 / strain F) ATCC VR 733 in african green monkey BSC1 cells assessed as excess radius from disk edge at 0.5 ug/disk; assay type: functional, BSC-1; conditions: Human alphaherpesvirus 1, Strain F ATCC VR 733; read-out: IZ; summary of the method: as §1
Poliovirus 1 [18] = experiment: Antiviral activity against Polio virus 1 Pfizer vaccine in african green monkey BSC1 cells assessed as excess radius from disk edge at 0.5 ug/disk; assay type: functional, BSC-1; conditions: Enterovirus C; read-out: IZ; summary of the method: as §3

Molecule	MIC [1]	inhibition zone (IZ) (Human alphaherpesvirus 1 [2])	IC50 (P388)	MIC (Bacillus subtilis [3])	inhibition zone (IZ) [4]	inhibition zone (IZ) (Poliovirus 1 [5])	MIC (Pseudomonas aeruginosa)	MIC (Escherichia coli)	MIC (Amorphotheca resinae [6])	MIC (Candida albicans [7])	also measured
CCc1nccc2c1[nH]c1ccccc12	1.9 µg	inactive	25 µg/mL (≈ 127 µM)	7.5 µg	Not Active	inactive	>60 µg	>120 µg	30 µg	1.9 µg	
CC(C)c1nccc2c1[nH]c1ccccc12	0.45 µg	inactive	13 µg/mL (≈ 61.8 µM)	7.5 µg	Not Active		>60 µg	>120 µg	15 µg	1.9 µg	
NYSTATIN											inhibition zone (IZ) (Amorphotheca resinae [8]): 12 mm; inhibition zone (IZ) [9]: 4 mm
CCc1ncc(S(C)(=O)=O)c2c1[nH]c1ccccc12	30 µg	inactive	> 12.5 µg/mL	30 µg	Not Active		>60 µg	>60 µg	>60 µg	>60 µg	
O=C(N[C@H](CO)[C@H](O)c1ccc([N+](=O)[O-])cc1)C(Cl)Cl [CHLORAMPHENICOL]											zone of inhibition at 30 µg/disc (Candida albicans [10]): 8 mm; zone of inhibition at 30 µg/disc (Bacillus subtilis [11]): 12 mm
C=Cc1nccc2c1[nH]c1c(O)cccc12	0.45 µg			7.5 µg			>60 µg	>60 µg	3.7 µg	15 µg	inhibition zone (IZ) [12]: Not Active; inhibition zone (IZ) [13]: Active; inhibition zone (IZ) (Human alphaherpesvirus 1 [14]): inactive; inhibition zone (IZ) [15]: 2 mm; inhibition zone (IZ) (Poliovirus 1 [16]): inactive; zone of inhibition at 0.5 µg/disc (Human alphaherpesvirus 1 [17]): 1 mm; zone of inhibition at 0.5 µg/disc (Poliovirus 1 [18]): 1 mm
COC(=O)C1Cc2c([nH]c3ccccc23)C(C)N1 (stereo not given)	>60 µg	inactive	120 µg/mL (≈ 491 µM)	>60 µg	Not Active	inactive	>60 µg	>60 µg	>60 µg	7.5 µg	
CC1NC(C(=O)O)Cc2c1[nH]c1ccccc21 (stereo not given)	>60 µg	inactive	> 125 µg/mL	>60 µg	Not Active	inactive	>60 µg	>60 µg	>60 µg	>60 µg	
c1ccc2c(c1)[nH]c1cnccc12 [NORHARMANE]	0.9 µg	inactive	25 µg/mL (≈ 149 µM)	7.5 µg	Not Active	inactive	>60 µg	3.7 µg	15 µg	1.9 µg	
